≈ marks a conversion by molar mass, not a printed value.
Assays:
Assay type in all cases: functional
Enterococcus faecalis [1] = test: Minimum inhibitory concentration against Enterococcus faecalis (strain A20688) in absence of calf serum
Method in brief: (§1)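 Broth microdilution MIC per NCCLS method in Mueller-Hinton broth without serum. Final inoculum approximately 5·10⁵ CFU/well in microtiter plates, incubated 35 °C for 18 h in ambient air.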

Staphylococcus aureus [2] = test: Minimum inhibitory concentration against Staphylococcus aureus (strain A15090) in absence of calf serum; method in brief: as §1
Haemophilus influenzae = test: Minimum inhibitory concentration against Haemophilus influenzae (strain A20191) in absence of calf serum
Method in brief: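 MIC by NCCLS microbroth dilution in Haemophilus test medium broth without serum. Inoculum approximately 5·10⁵ CFU/well in microtiter plates, incubated at 35 °C for 18 h in ambient air.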

Enterococcus faecalis [3] = test: Minimum inhibitory concentration against Enterococcus faecalis (strain A20688) in presence of 50% calf serum
Method in brief: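 Broth microdilution MIC per NCCLS method in Mueller-Hinton broth supplemented with 50% calf serum. Final inoculum approximately 5·10⁵ CFU/well, incubated 35 °C for 18 h in ambient air.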

Staphylococcus aureus [4] = test: Minimum inhibitory concentration against Staphylococcus aureus (strain A15090) in presence of 50% calf serum
Method in brief: (§2)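 Microbroth dilution MIC following the NCCLS method, with 50% calf serum added. Mueller-Hinton broth, inoculum approximately 5·10⁵ CFU/well, incubated at 35 °C for 18 h in ambient air.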

Staphylococcus aureus [5] = test: Minimum inhibitory concentration against methicillin resistant Staphylococcus aureus (strain A27223) in presence of 50% calf serum; method in brief: as §2
Staphylococcus aureus [6] = test: Minimum inhibitory concentration against methicillin resistant Staphylococcus aureus (strain A27223) in absence of calf serum
Method in brief: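 Microbroth dilution MIC following the NCCLS method, no serum added. Mueller-Hinton broth, inoculum approximately 5·10⁵ CFU/well, incubated at 35 °C for 18 h in ambient air.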

Compound	MIC (Enterococcus faecalis [1]) [µg/mL]	MIC (Staphylococcus aureus [2]) [µg/mL]	MIC (Haemophilus influenzae) [µg/mL]	MIC (Enterococcus faecalis [3]) [µg/mL]	MIC (Staphylococcus aureus [4]) [µg/mL]	MIC (Staphylococcus aureus [5]) [µg/mL]	MIC (Staphylococcus aureus [6]) [µg/mL]
COc1cc(OC)cc(-c2cn(CNC(C)=O)oc2=O)c1	> 128	> 128	64 (≈ 219 µM)	–	–	–	–
COc1ccc(-c2cnoc2O)cc1	> 128	> 128	> 64	> 64	> 64	–	–
COc1ccc(-c2cn(CNC(C)=O)oc2=O)cc1	2 (≈ 7.63 µM)	2 (≈ 7.63 µM)	16 (≈ 61 µM)	8	4	4	1 (≈ 3.81 µM)
CC(=O)NCn1cc(-c2cccc(Cl)c2)c(=O)o1	16 (≈ 60 µM)	8 (≈ 30 µM)	32 (≈ 120 µM)	> 64	> 64	16	4 (≈ 15 µM)
CC(=O)NCn1cc(-c2ccc(Br)cc2)c(=O)o1	8 (≈ 25.7 µM)	4 (≈ 12.9 µM)	8 (≈ 25.7 µM)	> 64	> 64	–	2 (≈ 6.43 µM)
CC(=O)NCn1cc(-c2ccc3c(c2)OCO3)c(=O)o1	1 (≈ 3.62 µM)	2 (≈ 7.24 µM)	16 (≈ 57.9 µM)	8	4	4	1 (≈ 3.62 µM)
CC(=O)NCn1cc(-c2cc(F)cc(F)c2)c(=O)o1	32 (≈ 119 µM)	8 (≈ 29.8 µM)	> 64	–	–	–	8 (≈ 29.8 µM)
CC(=O)NCn1cc(-c2ccc(F)c(F)c2)c(=O)o1	> 128	128 (≈ 477 µM)	> 64	> 64	> 64	–	> 128
CC(=O)NCn1cc(-c2cc(C(F)(F)F)cc(C(F)(F)F)c2)c(=O)o1	> 128	> 128	> 64	–	–	–	–
COc1cccc(-c2cn(CNC(C)=O)oc2=O)c1	32 (≈ 122 µM)	32 (≈ 122 µM)	> 64	> 64	64	> 64	16 (≈ 61 µM)
CC(=O)NC[C@H]1CN(c2ccc(N3CCOCC3)c(F)c2)C(=O)O1 [LINEZOLID]	0.5 (≈ 1.48 µM)	1 (≈ 2.96 µM)	8 (≈ 23.7 µM)	0.5	1	1	1 (≈ 2.96 µM)
Oc1oncc1-c1ccc(-c2ccccc2)cc1	> 128	> 128	> 64	> 64	> 64	–	–
CC(=O)NCn1cc(-c2ccccc2)c(=O)o1	16 (≈ 68.9 µM)	8 (≈ 34.4 µM)	8 (≈ 34.4 µM)	16	16	8	4 (≈ 17.2 µM)
NC(=O)Cn1cc(-c2ccccc2)c(=O)o1	> 128	–	> 64	–	–	–	–
COc1ccc(-c2cn(CNC(C)=O)oc2=O)cc1OC	> 128	128 (≈ 438 µM)	> 64	> 64	> 64	–	64 (≈ 219 µM)
CC(=O)NCn1cc(-c2ccc(F)cc2)c(=O)o1	> 128	> 128	32 (≈ 128 µM)	> 64	> 64	–	–
CC(=O)NCn1cc(-c2ccc(-c3ccccc3)cc2)c(=O)o1	4 (≈ 13 µM)	4 (≈ 13 µM)	16 (≈ 51.9 µM)	64	> 64	64	1 (≈ 3.24 µM)
Oc1oncc1-c1ccc2c(c1)OCO2	> 128	> 128	> 64	> 64	> 64	–	–
CC(=O)NCn1cc(-c2ccc(C(C)C)cc2)c(=O)o1	2 (≈ 7.29 µM)	1 (≈ 3.65 µM)	–	8	4	–	–
CSc1ccc(-c2cnoc2O)cc1	> 128	> 128	> 64	> 64	> 64	–	–
CC(=O)NCn1cc(-c2cccc(F)c2)c(=O)o1	16 (≈ 63.9 µM)	8 (≈ 32 µM)	> 64	–	–	–	4 (≈ 16 µM)
CC(=O)NCn1cc(-c2ccc(Cl)cc2)c(=O)o1	8 (≈ 30 µM)	8 (≈ 30 µM)	32 (≈ 120 µM)	–	–	–	4 (≈ 15 µM)
CC(=O)NCn1cc(-c2cccc(C(F)(F)F)c2)c(=O)o1	64 (≈ 213 µM)	32 (≈ 107 µM)	> 64	> 64	64	64	16 (≈ 53.3 µM)
CSc1ccc(-c2cn(CNC(C)=O)oc2=O)cc1	1 (≈ 3.59 µM)	2 (≈ 7.19 µM)	8 (≈ 28.7 µM)	16	16	8	1 (≈ 3.59 µM)
CC(=O)NCn1cc(-c2cccc(C)c2)c(=O)o1	32 (≈ 130 µM)	8 (≈ 32.5 µM)	> 64	–	–	–	4 (≈ 16.2 µM)

From ChEMBL document CHEMBL1137848, “Discovery of isoxazolinone antibacterial agents. Nitrogen as a replacement for the stereogenic center found in oxazolidinone antibacterials” (2004)
